ChEMBL document CHEMBL5653631, “A Potent and Selective ULK1 Inhibitor Suppresses Autophagy and Sensitizes Cancer Cells to Nutrient Stress” (iScience, 2018)

Columns and labels:
[1] = biological target: Epidermal growth factor receptor (Homo sapiens) (UniProt P00533); test: Inhibition of human recombinant EGFR at 40 nM in presence of ATP by radiometric assay relative to control
[2] = biological target: Tyrosine-protein kinase SYK (Homo sapiens) (UniProt P43405); test: Inhibition of human recombinant SYK at 40 nM in presence of ATP by radiometric assay relative to control
[3] = biological target: T1, Serine/threonine-protein kinase TBK1 (Homo sapiens) (UniProt Q9UHD2); test: Inhibition of human recombinant TBK1 at 15 nM related to control ULK1
T1 sequence (whole entry): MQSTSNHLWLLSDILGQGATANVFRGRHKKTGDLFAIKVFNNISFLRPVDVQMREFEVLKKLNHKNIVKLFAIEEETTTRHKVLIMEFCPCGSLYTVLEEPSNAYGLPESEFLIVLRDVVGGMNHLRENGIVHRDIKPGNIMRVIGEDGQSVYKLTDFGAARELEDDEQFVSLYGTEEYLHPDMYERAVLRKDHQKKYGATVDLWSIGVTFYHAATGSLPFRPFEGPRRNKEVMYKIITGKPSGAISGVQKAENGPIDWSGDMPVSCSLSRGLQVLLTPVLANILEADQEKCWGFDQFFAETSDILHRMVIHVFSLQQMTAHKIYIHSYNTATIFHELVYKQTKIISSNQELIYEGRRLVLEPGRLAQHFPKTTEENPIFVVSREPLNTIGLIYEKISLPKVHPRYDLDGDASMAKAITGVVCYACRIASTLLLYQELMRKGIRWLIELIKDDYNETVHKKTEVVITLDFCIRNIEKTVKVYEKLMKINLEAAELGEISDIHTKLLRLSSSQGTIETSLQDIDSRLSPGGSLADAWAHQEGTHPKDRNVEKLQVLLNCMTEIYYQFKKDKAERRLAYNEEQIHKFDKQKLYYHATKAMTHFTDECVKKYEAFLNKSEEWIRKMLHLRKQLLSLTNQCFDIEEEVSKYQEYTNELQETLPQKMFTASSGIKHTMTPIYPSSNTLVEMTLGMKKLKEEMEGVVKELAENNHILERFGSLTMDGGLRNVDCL

[4] = biological target: Dual specificity protein kinase CLK1 (Homo sapiens) (UniProt P49759); test: Inhibition of human recombinant CLK1 at 15 nM related to control ULK1
Chain of Dual specificity protein kinase CLK1 (Homo sapiens) (P49759 whole entry, looked up): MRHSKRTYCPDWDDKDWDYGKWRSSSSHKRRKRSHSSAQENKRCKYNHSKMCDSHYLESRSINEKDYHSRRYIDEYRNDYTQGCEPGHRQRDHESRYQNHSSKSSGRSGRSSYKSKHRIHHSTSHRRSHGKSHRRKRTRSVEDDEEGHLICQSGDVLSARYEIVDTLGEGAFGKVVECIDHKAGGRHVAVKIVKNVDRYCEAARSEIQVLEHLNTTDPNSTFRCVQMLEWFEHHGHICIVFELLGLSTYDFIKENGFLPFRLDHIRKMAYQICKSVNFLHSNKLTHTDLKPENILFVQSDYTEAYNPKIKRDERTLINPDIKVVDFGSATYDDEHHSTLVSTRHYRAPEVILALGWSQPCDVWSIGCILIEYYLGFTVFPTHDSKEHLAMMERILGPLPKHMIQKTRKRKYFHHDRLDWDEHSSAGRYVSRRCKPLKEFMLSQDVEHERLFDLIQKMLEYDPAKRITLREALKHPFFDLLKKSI

[5] = biological target: T2, Aurora kinase C (Homo sapiens) (UniProt Q9UQB9); test: Inhibition of human recombinant AurC at 15 nM in presence of ATP by radiometric assay relative to control
T2 sequence (whole entry): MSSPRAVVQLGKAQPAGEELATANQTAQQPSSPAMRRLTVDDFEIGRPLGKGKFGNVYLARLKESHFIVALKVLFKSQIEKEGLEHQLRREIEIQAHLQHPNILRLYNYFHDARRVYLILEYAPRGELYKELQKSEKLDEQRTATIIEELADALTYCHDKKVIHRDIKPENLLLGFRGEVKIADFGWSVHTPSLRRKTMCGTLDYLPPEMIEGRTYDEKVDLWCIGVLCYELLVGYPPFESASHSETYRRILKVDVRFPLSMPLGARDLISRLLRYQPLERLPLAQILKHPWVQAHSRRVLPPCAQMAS
In short: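 Part of a radiometric in vitro activity panel of 327 recombinant human kinases. Each kinase was tested in duplicate at one inhibitor concentration. Activity remaining was expressed as a percentage of the vehicle control, and percent inhibition was taken as 100 minus that value.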

[6] = biological target: Calcium/calmodulin-dependent protein kinase type 1G (Homo sapiens) (UniProt Q96NX5); test: Inhibition of human recombinant CaMK1g at 15 nM in presence of ATP by radiometric assay relative to control
Chain of Calcium/calmodulin-dependent protein kinase type 1G (Homo sapiens) (Q96NX5 whole entry): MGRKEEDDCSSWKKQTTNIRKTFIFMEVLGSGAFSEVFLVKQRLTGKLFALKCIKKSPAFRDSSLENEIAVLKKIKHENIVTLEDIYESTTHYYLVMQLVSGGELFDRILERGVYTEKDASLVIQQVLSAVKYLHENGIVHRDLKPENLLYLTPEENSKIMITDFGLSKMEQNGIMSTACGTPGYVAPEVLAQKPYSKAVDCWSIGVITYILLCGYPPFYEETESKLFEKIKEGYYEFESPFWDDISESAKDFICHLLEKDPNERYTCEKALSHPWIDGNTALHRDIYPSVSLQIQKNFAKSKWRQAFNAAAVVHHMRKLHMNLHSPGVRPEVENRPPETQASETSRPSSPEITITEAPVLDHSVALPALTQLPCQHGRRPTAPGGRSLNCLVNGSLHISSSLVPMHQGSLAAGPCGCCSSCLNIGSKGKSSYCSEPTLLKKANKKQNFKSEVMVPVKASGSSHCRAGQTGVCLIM

[7] = biological target: T3, Dual specificity mitogen-activated protein kinase kinase 6 (Homo sapiens) (UniProt P52564); test: Inhibition of human recombinant MAP2K6 at 500 nM in presence of ATP by radiometric assay relative to control
T3 sequence (whole entry): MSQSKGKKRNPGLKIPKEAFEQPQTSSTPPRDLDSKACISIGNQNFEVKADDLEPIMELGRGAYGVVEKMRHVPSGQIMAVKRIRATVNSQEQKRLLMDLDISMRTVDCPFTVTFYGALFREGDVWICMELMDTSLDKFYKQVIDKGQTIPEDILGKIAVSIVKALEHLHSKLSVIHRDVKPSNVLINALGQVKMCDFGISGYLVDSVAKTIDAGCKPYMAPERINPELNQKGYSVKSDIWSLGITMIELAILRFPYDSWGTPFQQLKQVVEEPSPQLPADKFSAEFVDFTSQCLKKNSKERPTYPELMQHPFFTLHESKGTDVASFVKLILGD

[8] = biological target: T4, Cytoplasmic tyrosine-protein kinase BMX (Homo sapiens) (UniProt P51813); test: Inhibition of human recombinant BMX at 500 nM related to control ULK1
T4 sequence (whole entry): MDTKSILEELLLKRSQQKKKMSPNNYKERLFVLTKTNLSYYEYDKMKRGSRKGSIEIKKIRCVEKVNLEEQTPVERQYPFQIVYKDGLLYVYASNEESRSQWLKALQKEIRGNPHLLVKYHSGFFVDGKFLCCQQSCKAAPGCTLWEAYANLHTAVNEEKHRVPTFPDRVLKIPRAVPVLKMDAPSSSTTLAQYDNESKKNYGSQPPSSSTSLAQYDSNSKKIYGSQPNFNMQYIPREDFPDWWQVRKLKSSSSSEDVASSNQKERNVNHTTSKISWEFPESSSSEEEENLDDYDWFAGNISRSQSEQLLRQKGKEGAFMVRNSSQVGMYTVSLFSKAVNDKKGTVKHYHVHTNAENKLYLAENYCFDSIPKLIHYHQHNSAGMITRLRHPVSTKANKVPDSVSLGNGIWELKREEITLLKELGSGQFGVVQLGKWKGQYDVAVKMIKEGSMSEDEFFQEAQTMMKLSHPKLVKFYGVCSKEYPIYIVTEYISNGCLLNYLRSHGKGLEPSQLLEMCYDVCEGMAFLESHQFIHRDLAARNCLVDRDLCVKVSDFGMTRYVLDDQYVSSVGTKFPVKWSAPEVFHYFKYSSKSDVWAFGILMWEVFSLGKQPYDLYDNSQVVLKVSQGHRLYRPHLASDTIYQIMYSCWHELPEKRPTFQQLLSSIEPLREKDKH

[9] = biological target: Vascular endothelial growth factor receptor 3 (Homo sapiens) (UniProt P35916); test: Inhibition of human recombinant FLT4 at 500 nM in presence of ATP by radiometric assay relative to control
Chain of Vascular endothelial growth factor receptor 3 (Homo sapiens) (P35916 whole entry): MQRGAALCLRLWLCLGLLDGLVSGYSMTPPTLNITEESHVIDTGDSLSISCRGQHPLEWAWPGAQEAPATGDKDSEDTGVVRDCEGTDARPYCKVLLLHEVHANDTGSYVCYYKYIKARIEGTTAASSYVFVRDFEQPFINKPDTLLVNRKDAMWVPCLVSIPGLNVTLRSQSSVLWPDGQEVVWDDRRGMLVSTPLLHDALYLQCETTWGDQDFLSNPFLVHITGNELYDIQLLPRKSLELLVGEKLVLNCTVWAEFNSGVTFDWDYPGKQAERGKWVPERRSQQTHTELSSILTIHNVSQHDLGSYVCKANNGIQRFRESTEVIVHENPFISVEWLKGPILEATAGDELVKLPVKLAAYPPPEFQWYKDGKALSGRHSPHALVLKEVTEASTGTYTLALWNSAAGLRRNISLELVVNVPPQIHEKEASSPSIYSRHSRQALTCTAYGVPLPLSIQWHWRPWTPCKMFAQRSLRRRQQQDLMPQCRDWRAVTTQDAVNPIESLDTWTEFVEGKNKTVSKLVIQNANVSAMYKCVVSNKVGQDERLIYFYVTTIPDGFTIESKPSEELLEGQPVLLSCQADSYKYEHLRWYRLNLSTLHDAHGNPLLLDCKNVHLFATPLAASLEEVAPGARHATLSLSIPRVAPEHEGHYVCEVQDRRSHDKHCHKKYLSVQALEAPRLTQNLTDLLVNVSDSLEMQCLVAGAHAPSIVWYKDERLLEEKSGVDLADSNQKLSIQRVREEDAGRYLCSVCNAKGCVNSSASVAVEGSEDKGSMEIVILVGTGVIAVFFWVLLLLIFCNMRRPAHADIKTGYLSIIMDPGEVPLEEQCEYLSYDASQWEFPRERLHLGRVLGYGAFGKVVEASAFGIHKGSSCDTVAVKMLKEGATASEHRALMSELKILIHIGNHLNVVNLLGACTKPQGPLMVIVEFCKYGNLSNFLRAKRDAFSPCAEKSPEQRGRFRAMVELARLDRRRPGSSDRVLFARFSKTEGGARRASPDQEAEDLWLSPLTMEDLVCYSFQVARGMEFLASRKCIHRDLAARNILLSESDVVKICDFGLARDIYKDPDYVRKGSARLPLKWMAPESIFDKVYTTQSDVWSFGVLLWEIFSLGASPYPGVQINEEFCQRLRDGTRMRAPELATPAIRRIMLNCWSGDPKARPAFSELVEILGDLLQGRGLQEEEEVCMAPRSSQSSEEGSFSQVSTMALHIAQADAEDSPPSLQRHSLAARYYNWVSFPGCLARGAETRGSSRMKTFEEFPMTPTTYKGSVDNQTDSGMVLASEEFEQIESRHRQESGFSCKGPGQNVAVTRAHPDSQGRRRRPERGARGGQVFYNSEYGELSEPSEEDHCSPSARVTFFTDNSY

[10] = biological target: Leukocyte tyrosine kinase receptor (Homo sapiens) (UniProt P29376); test: Inhibition of human recombinant LTK at 500 nM in presence of ATP by radiometric assay relative to control
Chain of Leukocyte tyrosine kinase receptor (Homo sapiens) (P29376 whole entry): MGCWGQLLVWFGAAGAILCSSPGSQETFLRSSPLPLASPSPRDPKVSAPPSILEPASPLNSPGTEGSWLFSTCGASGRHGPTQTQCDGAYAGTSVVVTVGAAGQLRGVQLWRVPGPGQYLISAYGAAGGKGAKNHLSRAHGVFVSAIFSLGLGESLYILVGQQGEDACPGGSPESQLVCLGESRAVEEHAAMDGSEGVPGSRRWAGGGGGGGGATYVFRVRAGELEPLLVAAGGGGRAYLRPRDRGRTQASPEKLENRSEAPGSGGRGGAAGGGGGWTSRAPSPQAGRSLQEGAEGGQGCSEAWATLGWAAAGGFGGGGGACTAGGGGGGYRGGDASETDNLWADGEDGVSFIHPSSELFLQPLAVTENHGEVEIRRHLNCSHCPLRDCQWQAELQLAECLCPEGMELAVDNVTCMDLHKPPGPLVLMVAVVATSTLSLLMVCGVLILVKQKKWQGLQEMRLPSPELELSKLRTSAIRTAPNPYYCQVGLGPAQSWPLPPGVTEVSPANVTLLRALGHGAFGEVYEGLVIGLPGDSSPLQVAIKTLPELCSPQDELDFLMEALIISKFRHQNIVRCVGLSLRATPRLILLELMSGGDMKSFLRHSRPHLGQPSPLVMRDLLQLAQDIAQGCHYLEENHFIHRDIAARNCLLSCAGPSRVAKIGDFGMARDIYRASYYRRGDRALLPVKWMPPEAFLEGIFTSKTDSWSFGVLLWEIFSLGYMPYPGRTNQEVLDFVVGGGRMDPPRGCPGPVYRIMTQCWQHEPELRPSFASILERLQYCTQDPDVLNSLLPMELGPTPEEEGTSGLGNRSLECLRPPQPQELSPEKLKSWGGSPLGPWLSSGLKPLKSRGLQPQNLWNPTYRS

Chain of Epidermal growth factor receptor (Homo sapiens) (P00533 whole entry): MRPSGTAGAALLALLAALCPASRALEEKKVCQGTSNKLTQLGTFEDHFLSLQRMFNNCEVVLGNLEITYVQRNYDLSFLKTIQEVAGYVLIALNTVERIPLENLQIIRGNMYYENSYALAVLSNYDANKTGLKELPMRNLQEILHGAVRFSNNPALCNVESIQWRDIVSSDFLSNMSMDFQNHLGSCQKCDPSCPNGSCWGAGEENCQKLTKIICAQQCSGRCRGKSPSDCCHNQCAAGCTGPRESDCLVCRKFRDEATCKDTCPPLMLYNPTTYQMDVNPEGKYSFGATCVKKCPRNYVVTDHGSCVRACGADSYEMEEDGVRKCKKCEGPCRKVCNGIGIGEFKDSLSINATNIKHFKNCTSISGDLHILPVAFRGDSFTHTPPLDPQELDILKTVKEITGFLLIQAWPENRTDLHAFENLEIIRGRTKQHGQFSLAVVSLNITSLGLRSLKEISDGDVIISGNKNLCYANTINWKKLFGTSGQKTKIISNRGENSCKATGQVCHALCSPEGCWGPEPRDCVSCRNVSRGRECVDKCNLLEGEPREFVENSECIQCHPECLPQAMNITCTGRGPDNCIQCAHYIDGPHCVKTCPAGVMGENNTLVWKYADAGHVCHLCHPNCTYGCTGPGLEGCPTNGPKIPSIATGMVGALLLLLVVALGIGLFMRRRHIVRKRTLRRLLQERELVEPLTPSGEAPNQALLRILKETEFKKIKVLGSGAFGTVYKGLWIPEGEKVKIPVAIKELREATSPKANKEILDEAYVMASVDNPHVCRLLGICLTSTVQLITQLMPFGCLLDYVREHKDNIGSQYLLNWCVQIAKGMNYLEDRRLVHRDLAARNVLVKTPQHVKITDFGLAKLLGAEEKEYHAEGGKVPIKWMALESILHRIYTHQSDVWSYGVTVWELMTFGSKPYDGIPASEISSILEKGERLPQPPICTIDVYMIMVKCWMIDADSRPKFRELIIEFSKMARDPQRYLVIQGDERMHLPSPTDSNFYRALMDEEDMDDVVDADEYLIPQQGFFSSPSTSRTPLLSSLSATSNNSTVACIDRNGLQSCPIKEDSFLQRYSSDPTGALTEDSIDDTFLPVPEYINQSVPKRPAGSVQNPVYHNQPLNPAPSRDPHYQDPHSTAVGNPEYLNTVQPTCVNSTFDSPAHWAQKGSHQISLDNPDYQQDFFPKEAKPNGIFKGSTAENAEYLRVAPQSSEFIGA

SMILES: O=C(N[C@@H](C1CC1)C(F)(F)F)c1cc(-c2cnn3cc(-c4ccc(F)cc4)cnc23)cs1
- inhibition [1]: 0%
- inhibition [2]: 0%

SMILES: CC(C)[C@H](NC(=O)c1cc(-c2cnn3cc(-c4ccc(OCCN5CCCCC5)cc4)cnc23)cs1)C(F)(F)F
- fold change (FC) [3]: 0.9
- fold change (FC) [4]: 0.95
- inhibition [5]: 8%
- inhibition [6]: 0%

SMILES: CNC(=O)c1ccccc1Oc1nc(Nc2cc(OC)c(OC)c(OC)c2)ncc1Br
- inhibition [7]: 5%
- fold change (FC) [8]: 0.22
- inhibition [9]: 23%
- inhibition [10]: 3%
